Legend:
[1] = test system: rhinovirus A2; experiment: Antiviral activity against HRV2 in HeLa cells by CPE assay; format: functional; set-up: unit not given here
Procedure, shortened: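 HRV-2 stock grown in HeLa cells. 1-day-old confluent HeLa monolayers were given compound in test medium (2% NCS) plus virus at MOI 0.01 after medium removal. CPE was scored 72 h post-infection by crystal violet uptake, with six uninfected and six infected untreated wells per plate and pleconaril as reference. IC50 was taken from mean dose-response curves of at least three separate experiments.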

[2] = Selectivity index, ratio of CC50 for HeLa cells to IC50 for HRV2; format: functional
Procedure, shortened: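 Computed as CC50 (HeLa, 72 h crystal violet viability) divided by IC50 (HRV-2 CPE inhibition in HeLa, 72 h), both in µg/mL.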

[3] = test system: HeLa; experiment: Cytotoxicity against human HeLa cells; format: cell-based; set-up: unit not given here
Procedure, shortened: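 2-day-old confluent HeLa monolayers were exposed to serial 2-fold compound dilutions for 72 h at 37 °C, 5% CO2. Cells were fixed and stained with crystal violet formalin, and the dye was extracted and read at 550/630 nm. Viability was expressed as percent of the mean of six mock-treated controls. CC50 is the concentration cutting viability by 50%.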

## Cc1cc(CCCOc2c(C)cc(-c3ccc(-c4ccccc4)cc3)cc2C)on1
[1]
  logIC50: 1.7
[2]
  logSI: 0
[3]
  logCC50: 1.7

## Cc1cc(CCCOc2c(C)cc(-c3ccc(OC(F)(F)F)cc3)cc2C)on1
[1]
  logIC50: 0.05
[2]
  logSI: 1
[3]
  logCC50: 1.03

## Cc1cc(CCCOc2c(C)cc(-c3ccccc3C)cc2C)on1
[1]
  logIC50: -1.09
[2]
  logSI: 1.76
[3]
  logCC50: 0.66

## Cc1cc(CCCOc2c(C)cc(-c3ccc(Br)cc3)cc2C)on1
[1]
  logIC50: -0.15
[2]
  logSI: 0.85
[3]
  logCC50: 0.68

## Cc1ccc(C)c(-c2cc(C)c(OCCCc3cc(C)no3)c(C)c2)c1
[1]
  logIC50: 1.06
[2]
  logSI: 0.6
[3]
  logCC50: 1.7

## Cc1cc(CCCOc2c(C)cc(-c3ccc(C=O)cc3)cc2C)on1
[1]
  logIC50: -1.09
[2]
  logSI: 2.09
[3]
  logCC50: 1

## CC(=O)c1ccc(-c2cc(C)c(OCCCc3cc(C)no3)c(C)c2)cc1
[1]
  logIC50: -0.63
[2]
  logSI: 2.33
[3]
  logCC50: 1.7

## C=Cc1ccc(-c2cc(C)c(OCCCc3cc(C)no3)c(C)c2)cc1
[1]
  logIC50: -0.9
[2]
  logSI: 3.2
[3]
  logCC50: 2.3

## Cc1cc(CCCOc2c(C)cc(-c3cc(F)c(F)c(F)c3)cc2C)on1
[1]
  logIC50: -1.46
[2]
  logSI: 3.34
[3]
  logCC50: 1.88

## Cc1cc(CCCOc2c(C)cc(-c3ccc(F)c(C)c3)cc2C)on1
[1]
  logIC50: -1.82
[2]
  logSI: 3.1
[3]
  logCC50: 1.28

## Cc1cc(CCCOc2c(C)cc(-c3cc(C(F)(F)F)cc(C(F)(F)F)c3)cc2C)on1
[1]
  logIC50: 1.7
[2]
  logSI: 0
[3]
  logCC50: 1.7

## Cc1cc(CCCOc2c(C)cc(-c3cccc(F)c3)cc2C)on1
[1]
  logIC50: -1.4
[2]
  logSI: 2.36
[3]
  logCC50: 0.96

## Cc1cc(CCCOc2c(C)cc(-c3ccc(C(F)(F)F)cc3)cc2C)on1
[1]
  logIC50: -0.97
[2]
  logSI: 2.05
[3]
  logCC50: 1.08

## Cc1cc(CCCOc2c(C)cc(-c3cccc([N+](=O)[O-])c3)cc2C)on1
[1]
  logIC50: -1.47
[2]
  logSI: 2.25
[3]
  logCC50: 0.79

## Cc1cc(CCCOc2c(C)cc(-c3ccc(F)cc3F)cc2C)on1
[1]
  logIC50: -2.3
[2]
  logSI: 3.2
[3]
  logCC50: 0.9

## COc1cc(-c2cc(C)c(OCCCc3cc(C)no3)c(C)c2)cc(OC)c1OC
[1]
  logIC50: -0.54
[2]
  logSI: 1.53
[3]
  logCC50: 1

## Cc1cc(CCCOc2c(C)cc(-c3ccc(C)c(C)c3)cc2C)on1
[1]
  logIC50: -1.31
[2]
  logSI: 1.97
[3]
  logCC50: 0.66

## Cc1cc(CCCOc2c(C)cc(-c3cccc(C(F)(F)F)c3)cc2C)on1
[1]
  logIC50: -1.24
[2]
  logSI: 2.32
[3]
  logCC50: 1.08

## Cc1cc(CCCOc2c(C)cc(-c3cccc4ccccc34)cc2C)on1
[1]
  logIC50: -0.2
[2]
  logSI: 1.16
[3]
  logCC50: 0.96

## Cc1cc(CCCOc2c(C)cc(-c3ccc(F)cc3)cc2C)on1
[1]
  logIC50: -2.05
[2]
  logSI: 3.74
[3]
  logCC50: 1.7

## Cc1cc(CCCOc2c(C)cc(-c3noc(C(F)(F)F)n3)cc2C)on1 [PLECONARIL]
[1]
  logIC50: -1.7
[2]
  logSI: 2.8
[3]
  logCC50: 1.1

Reference: ChEMBL document CHEMBL1148737, “Quantitative structure-activity relationship studies of [(biphenyloxy)propyl]isoxazole derivatives. Inhibitors of human rhinovirus 2 replication” (J Med Chem, 2007)
